From ChEMBL document CHEMBL1121831 (1981)
Blank lines part the entries; values can stand above or below the compound they belong to.

Columns and labels:
[1] = test system: CCRF-CEM; assay: Compound is tested for the inhibition of growth of human lymphoblastic leukemia cells (CEM); assay type: functional; conditions: read-out: ID50 (the source's name)
How it was run: (§1)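 CEM human lymphoblastic and L1210 murine leukemia cells were grown in culture with drug for 48 h, at concentrations up to 10 μM. The read-out was growth inhibition, given as ID50 or, where ID50 was not reached, as percent inhibition at 10 μM. Values are averages of triplicate experiments.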

[2] = target: Dihydrofolate reductase (Lactobacillus casei) (UniProt P00381); assay: Compound is evaluated for binding to Lactobacillus casei dihydrofolate reductase using kinetic assay; conditions: Lacticaseibacillus casei
[3] = test system: L1210; assay: Compound is evaluated for activity against L1210 leukemia in mice, at dose 15 mg/kg in experiment 1; assay type: functional, Mus musculus
How it was run: (§2)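 B6D2F1 mice were inoculated ip with 10^5 L1210 cells on day 0. Test agents were given ip on days 1, 4 and 7 in 10% Tween 80 or a 1:1:8 emulphor-ethanol-water suspension; MTX was given ip as the disodium salt in water. Groups were mostly five mice. Read-out was median survival of treated vs control mice (days) and % increase in life span.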

[4] = test system: L1210; assay: Compound is evaluated for activity against L1210 leukemia in mice, at dose 20 mg/kg in experiment 2; assay type: functional, Mus musculus; how it was run: as §2
[5] = test system: L1210; assay: Compound is evaluated for activity against L1210 leukemia in mice, at dose 40 mg/kg in experiment 2; assay type: functional, Mus musculus; how it was run: as §2
[6] = test system: L1210; assay: Compound is evaluated for activity against L1210 leukemia in mice, at dose 7.5 mg/kg in experiment 1; assay type: functional, Mus musculus; how it was run: as §2
[7] = test system: L1210; assay: Compound is tested for the inhibition of growth of murine leukemia cells (L1210); assay type: functional; conditions: Mus musculus, read-out: ID50 (the source's name); how it was run: as §1
[8] = test system: L1210; assay: Compound is evaluated for percent increase in life span against L1210 leukemia in mice, at dose 20 mg/kg in experiment 2; assay type: functional; conditions: Mus musculus
How it was run: (§3)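 B6D2F1 mice were inoculated ip with 10⁵ L1210 cells on day 0. Drug was given ip on days 1, 4 and 7 (q3d) as a suspension in 10% Tween 80 or 1:1:8 emulphor–ethanol–water, or as the disodium salt in water. The read-out was median survival of treated versus control mice (T/C, days), expressed as % increase in life span.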

[9] = test system: L1210; assay: Compound is evaluated for percent increase in life span against L1210 leukemia in mice, at dose 40 mg/kg in experiment 2; assay type: functional; conditions: Mus musculus; how it was run: as §3
[10] = test system: L1210; assay: Compound is evaluated for percent increase in life span against L1210 leukemia in mice, at dose 7.5 mg/kg in experiment 1; assay type: functional; conditions: Mus musculus; how it was run: as §3
[11] = test system: L1210; assay: Compound is evaluated for percent increase in life span against L1210 leukemia in mice, at dose 15 mg/kg in experiment 1; assay type: functional; conditions: Mus musculus; how it was run: as §3
[12] = test system: Mus musculus; assay: Compound is evaluated for activity against L1210 leukemia in mice, at dose 7.5 mg/kg expressed as T/C in experiment 1; assay type: functional; how it was run: as §2
[13] = test system: Mus musculus; assay: Compound is evaluated for activity against L1210 leukemia in mice, at dose 15 mg/kg expressed as T/C in experiment 1; assay type: functional; how it was run: as §2
[14] = test system: Mus musculus; assay: Compound is evaluated for activity against L1210 leukemia in mice, at dose 20 mg/kg expressed as T/C in experiment 2; assay type: functional; how it was run: as §2
[15] = test system: Mus musculus; assay: Compound is evaluated for activity against L1210 leukemia in mice, at dose 40 mg/kg expressed as T/C in experiment 2; assay type: functional; how it was run: as §2
[16] = target: T1, Dihydrofolate reductase (Mus musculus) (UniProt P00375); assay: Compound is evaluated for binding to L1210 mouse leukemia cells dihydrofolate reductase using ligand-binding assay
T1 sequence (whole entry): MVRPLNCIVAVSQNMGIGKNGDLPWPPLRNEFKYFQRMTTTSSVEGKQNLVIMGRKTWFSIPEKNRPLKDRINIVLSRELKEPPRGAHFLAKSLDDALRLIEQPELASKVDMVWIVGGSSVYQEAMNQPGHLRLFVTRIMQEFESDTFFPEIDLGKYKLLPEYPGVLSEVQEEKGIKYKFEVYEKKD

[17] = test system: L1210; assay: Compound is evaluated for percent increase in against L1210 leukemia in mice, at dose 15 mg/kg; assay type: functional; conditions: Mus musculus; how it was run: as §3
[18] = test system: L1210; assay: Compound is evaluated for percent increase in against L1210 leukemia in mice, at dose 30 mg/kg; assay type: functional; conditions: Mus musculus, L1210, dose 30 mg/kg; how it was run: as §3
[19] = test system: Mus musculus; assay: Compound is evaluated for activity against L1210 leukemia in mice, at dose 60 mg/kg expressed as T/C=18/9; assay type: functional; how it was run: as §2
[20] = test system: Mus musculus; assay: Compound is evaluated for activity against L1210 leukemia in mice, at dose 15 mg/kg expressed as T/C=15.5/9; assay type: functional; how it was run: as §2
[21] = test system: Mus musculus; assay: Compound is evaluated for activity against L1210 leukemia in mice, at dose 30 mg/kg expressed as T/C=16.5/9; assay type: functional; how it was run: as §2
[22] = test system: RBL-1; assay: Compound is tested for the inhibition of growth of rat basophilic leukemia (RBL)cells; assay type: functional; conditions: read-out: ID50 (the source's name)
[23] = test system: CCRF-CEM; assay: Compound was tested for the inhibition of growth of human lymphoblastic leukemia cells (CEM); assay type: functional; conditions: read-out: ID50 (the source's name); how it was run: as §1
[24] = test system: L1210; assay: Compound was tested for the inhibition of growth of murine leukemia cells (L1210); assay type: functional; conditions: Mus musculus, read-out: ID50 (the source's name); how it was run: as §1
[25] = target: Dihydrofolate reductase (Lactobacillus casei) (UniProt P00381); assay: Affinity for partially purified bacterial (Lactobacillus casei) dihydrofolate reductase; conditions: Lacticaseibacillus casei
[26] = target: T1, Dihydrofolate reductase (Mus musculus); assay: Affinity for mammalian (L1210 mouse leukemia) dihydrofolate reductase
How it was run: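 Partially purified DHFR from L1210 cells, diluted 8-fold in 0.1 M KH2PO4 (pH 6.2) with 0.1% BSA and 1 mM NADPH, then held on ice 5 min. Competition with [3H]MTX over serial 5-fold dilutions starting from a 6 μM solution, 5 min at 0 °C. Unbound ligand removed with Norite charcoal and the supernatant counted; ID50 (50% drop in bound label) read from a logit-log plot.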

[27] = test system: L1210; assay: Compound is evaluated for activity against L1210 leukemia in mice, at dose 160 mg/kg; assay type: functional, Mus musculus; how it was run: as §2
[28] = test system: L1210; assay: Compound is evaluated for activity against L1210 leukemia in mice, at dose 80 mg/kg; assay type: functional, Mus musculus; how it was run: as §2
[29] = test system: L1210; assay: Compound is evaluated for increase in life span against L1210 leukemia in mice, at dose 160 mg/kg; assay type: functional; conditions: Mus musculus; how it was run: as §3
[30] = test system: L1210; assay: Compound is evaluated for increase in life span against L1210 leukemia in mice, at dose 80 mg/kg; assay type: functional; conditions: Mus musculus; how it was run: as §3
[31] = test system: Mus musculus; assay: Compound is evaluated for activity against L1210 leukemia in mice, at dose 80 mg/kg expressed as T/C=11/9; assay type: functional; how it was run: as §2
[32] = test system: Mus musculus; assay: Compound is evaluated for activity against L1210 leukemia in mice, at dose 160 mg/kg expressed as T/C=13/9; assay type: functional; how it was run: as §2

Dihydrofolate reductase (Lactobacillus casei), sequence (P00381 whole entry): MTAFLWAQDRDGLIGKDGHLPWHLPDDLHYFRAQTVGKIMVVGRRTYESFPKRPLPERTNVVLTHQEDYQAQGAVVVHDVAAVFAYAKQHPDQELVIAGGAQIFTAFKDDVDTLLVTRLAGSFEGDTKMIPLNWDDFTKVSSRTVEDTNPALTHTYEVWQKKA

Structure (SMILES): CN(Cc1cnc2nc(N)nc(N)c2n1)c1ccc(C(=O)NC(CCC(=O)NO)C(=O)O)cc1 (stereo not given)
IC50 [1]: 250 nM
ID50 [2]: 30 nM
MTX equivalent [3]: 14.6 mg/kg
MTX equivalent [4]: 19.4 mg/kg
MTX equivalent [5]: 38.8 mg/kg
MTX equivalent [6]: 7.3 mg/kg
IC50 [7]: 62 nM
ILS at 20 mg/kg [8]: 89%
ILS at 40 mg/kg [9]: 111%
ILS at 7.5 mg/kg [10]: 50%
ILS at 15 mg/kg [11]: 60%
Median T/C [12]: 15 days
Median T/C [13]: 16 days
Median T/C [14]: 17 days
Median T/C [15]: 19 days
ID50 [16]: 4.8 nM

Structure (SMILES): CN(Cc1cnc2nc(N)nc(N)c2n1)c1ccc(C(=O)N[C@@H](CCC(=O)O)C(=O)O)cc1 [METHOTREXATE]
IC50 [1]: 3 nM
IC50 [7]: 10 nM
ILS at 15 mg/kg [17]: 72%
ILS at 30 mg/kg [18]: 83%
Median T/C [19]: 18 days
Median T/C [20]: 15.5 days
Median T/C [21]: 16.5 days
IC50 [22]: 3 nM

ID50 [2]: 250 nM
IC50 [7]: > 10000 nM
ID50 [16]: 12 nM
Structure (SMILES): CN(Cc1cnc2nc(N)nc(N)c2n1)c1ccc(C(=O)NC(CCC(=O)N2CCCCC2)C(=O)N2CCCCC2)cc1 (stereo not given)

IC50 [23]: 7600 nM
ID50 [2]: 860 nM
IC50 [24]: 690 nM
ID50 [16]: 530 nM
Structure (SMILES): CN(Cc1cnc2nc(N)nc(N)c2n1)c1ccc(C(=O)NC(CCC(=O)N(Cc2ccccc2)Cc2ccccc2)C(=O)N(Cc2ccccc2)Cc2ccccc2)cc1 (stereo not given)

IC50 [23]: 6400 nM
ID50 [25]: 440 nM
ID50 [26]: 26 nM
IC50 [24]: 9400 nM
Structure (SMILES): CN(Cc1ccccc1)C(=O)CCC(NC(=O)c1ccc(N(C)Cc2cnc3nc(N)nc(N)c3n2)cc1)C(=O)N(C)Cc1ccccc1 (stereo not given)

Structure (SMILES): CN(Cc1cnc2nc(N)nc(N)c2n1)c1ccc(C(=O)NC(CCC(=O)NCc2ccc(Cl)cc2)C(=O)NCc2ccc(Cl)cc2)cc1 (stereo not given)
IC50 [1]: > 10000 nM
ID50 [2]: 2300 nM
MTX equivalent [27]: 130 mg/kg
MTX equivalent [28]: 65 mg/kg
IC50 [7]: 6600 nM
ILS at 160 mg/kg [29]: 44%
ILS at 80 mg/kg [30]: 22%
Median T/C [31]: 11 days
Median T/C [32]: 13 days
ID50 [16]: 180 nM
